The target of test [1] is T1, Human immunodeficiency virus type 1 protease (Human immunodeficiency virus 1, UniProt Q72874). In words: Inhibitory activity against purified HIV-1 protease in a standardized spectrophotometric assay expressed in E. uM. In short, it runs like this:
(§1)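 Recombinant HIV-1 protease, cloned and heterologously expressed in E. coli, then purified. Inhibition was measured in a standardized spectrophotometric protease assay and reported as IC50 values.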

In test [2] the target is T1, Human immunodeficiency virus type 1 protease. In words: Inhibitory activity against purified HIV-1 protease expressed in Escherichia coli in sensitive fluorometric assay.
For test [3] the target is unchanged. Nature of the test: inhibitory activity against purified HIV-1 protease in a standardized spectrophotometric assay expressed in E. inhibition. The gist of the method: as §1
For test [4] the target is unchanged. Nature of the test: inhibitory activity against purified HIV-1 protease in a standardized spectrophotometric assay expressed in E. coli; ni= no inhibition. The gist of the method:
as §1

The subject of a further test is MT4. In words: In vitro anti-HIV activity in MT-4 cells by using an HIV cytopathic assay. It counts as functional. As to conditions: Homo sapiens, read-out: ED50 (the source's name); call rule not given here. The gist of the method:
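HIV cytopathic assay in MT-4 cells, with cell protection quantified by the vital dye XTT. ED50 (µg/mL), the 50% inhibitory concentration, was calculated from the percent cytoprotection for each compound.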

In test [5] the target is T1, Human immunodeficiency virus type 1 protease. Nature of the test: inhibitory activity against purified HIV-1 protease in a standardized spectrophotometric assay expressed in E. coli; ni=no inhibition. In short, it runs like this:
as §1

For test [6] the target is unchanged. Nature of the test: inhibitory activity against purified HIV-1 protease in a standardized spectrophotometric assay expressed in Escherichia coli.
For test [7] the target is unchanged. Nature of the test: inhibitory activity against purified HIV-1 protease in a standardized spectrophotometric assay expressed in E. coli; ni = no inhibition. In short, it runs like this: as §1

In brackets after ≈: the same amount, converted by molar mass.

With `Cc1cc(O)ccc1NC(=O)[C@H](OCc1ccccc1)[C@H](O)[C@@H](O)[C@@H](OCc1ccccc1)C(=O)Nc1ccc(O)cc1C`, in test [1], the IC50 entry was “Not Active”.

In turn, `CNC(=O)[C@H](CCSC)NC(=O)[C@H](OCc1ccccc1)[C@H](O)[C@@H](O)[C@@H](OCc1ccccc1)C(=O)N[C@@H](CCSC)C(=O)NC` came in with a Ki in test [2] of 660 nM.

In turn, `O=C(NCc1cncs1)[C@H](OCc1ccccc1)[C@H](O)[C@@H](O)[C@@H](OCc1ccccc1)C(=O)NCc1cncs1` returned a Ki in test [2] of 7100 nM.

On to `CC(C)[C@@H](CO)NC(=O)[C@H](OCc1ccccc1)[C@H](O)[C@@H](O)[C@@H](OCc1ccccc1)C(=O)N[C@H](CO)C(C)C`, for which the IC50 entry in test [3] was “Not Active”.

With `O=C(NCc1c(F)cccc1Cl)[C@H](OCc1ccccc1)[C@H](O)[C@@H](O)[C@@H](OCc1ccccc1)C(=O)NCc1c(F)cccc1Cl`, the Ki in test [2] was found to be 2000 nM.

In the case of `COC(=O)[C@H](Cc1ccccc1)NC(=O)[C@H](OCc1ccccc1)[C@H](O)[C@@H](O)[C@@H](OCc1ccccc1)C(=O)N[C@@H](Cc1ccccc1)C(=O)OC`, the half-inhibitory concentration (IC50) entry in test [4] is given as “Not Active”.

Consider `CC(C)(C)NC(=O)[C@@H]1CN(Cc2cccnc2)CCN1C[C@@H](O)C[C@@H](Cc1ccccc1)C(=O)N[C@H]1c2ccccc2C[C@H]1O.O` [INDINAVIR], for which the EC50 with MT4 was 0.04 µg/mL.

Turning to `CNC(=O)[C@@H](NC(=O)[C@H](OCc1ccccc1)[C@H](O)[C@@H](O)[C@@H](OCc1ccccc1)C(=O)N[C@H](C(=O)NC)c1ccccc1)c1ccccc1`, the 50% inhibitory concentration (IC50) entry in test [5] is on record as “Not Active”.

Take `O=C(NC1c2ccccc2CC1O)[C@H](OCc1ccccc1)[C@H](O)[C@@H](O)[C@@H](OCc1ccccc1)C(=O)N[C@H]1c2ccccc2C[C@H]1O` (single isomer, unassigned): in test [5], the IC50 result is “Not Active”.

Take `CNC(=O)[C@H](Cc1ccccc1)NC(=O)[C@H](OCc1ccccc1)[C@H](O)[C@@H](O)[C@@H](OCc1ccccc1)C(=O)N[C@@H](Cc1ccccc1)C(=O)NC`: the IC50 entry in test [5] is reported as “Not Active”. The same compound came in with a Ki in test [2] of 140 nM.

As to `COC(=O)[C@H](CC(C)C)NC(=O)[C@H](OCc1ccccc1)[C@H](O)[C@@H](O)[C@@H](OCc1ccccc1)C(=O)N[C@@H](CC(C)C)C(=O)OC`, in test [5], the IC50 result is “Not Active”.

Consider `CNC(=O)C(NC(=O)[C@H](OCc1ccccc1)[C@H](O)[C@@H](O)[C@@H](OCc1ccccc1)C(=O)NC(C(=O)NC)[C@@H](C)O)[C@H](C)O` (stereo partly drawn), for which the IC50 result in test [5] is on record as “Not Active”. Further, affinity in test [2] was put at a Ki of 500 nM.

In test [2], `CNC(=O)[C@H](Cc1ccc(O)cc1)NC(=O)[C@H](OCc1ccccc1)[C@H](O)[C@@H](O)[C@@H](OCc1ccccc1)C(=O)N[C@@H](Cc1ccc(O)cc1)C(=O)NC` yielded a Ki of 5000 nM. The half-maximal inhibitory concentration (IC50) entry in test [4] is “Not Active”.

Turning to `O=C(N[C@@H]1c2ccccc2C[C@@H]1O)[C@H](OCc1ccccc1)[C@H](O)[C@@H](O)[C@@H](OCc1ccccc1)C(=O)N[C@H]1c2ccccc2C[C@H]1O`, the EC50 with MT4 was 0.06 µg/mL (≈ 0.0919 µM). This compound also returned an inhibitory constant (Ki) in test [2] of 0.2 nM.

With `COC(=O)[C@@H](NC(=O)[C@H](OCc1ccccc1)[C@H](O)[C@@H](O)[C@@H](OCc1ccccc1)C(=O)N[C@H](C(=O)OC)C(C)C)C(C)C`, 5000 nM corresponded to half-maximal inhibition in test [6] (IC50).

As for `Cc1c(O)cccc1NC(=O)[C@H](OCc1ccccc1)[C@H](O)[C@@H](O)[C@@H](OCc1ccccc1)C(=O)Nc1cccc(O)c1C`, the 50% inhibitory concentration (IC50) entry in test [1] is recorded as “Not Active”.

Turning to `CNC(=O)[C@@H](NC(=O)[C@H](OCc1ccccc1)[C@H](O)[C@@H](O)[C@@H](OCc1ccccc1)C(=O)N[C@H](C(=O)NC)C(C)C)C(C)C`, the EC50 with MT4 stood at 0.9 µg/mL (≈ 1.46 µM). Besides, the inhibition constant (Ki) in test [2] amounted to 0.4 nM.

Consider `O=C(NCc1ccccn1)[C@H](OCc1ccccc1)[C@H](O)[C@@H](O)[C@@H](OCc1ccccc1)C(=O)NCc1ccccn1`, for which the IC50 entry in test [5] is listed as “Not Active”.

Consider `O=C(NCc1ccncc1)[C@H](OCc1ccccc1)[C@H](O)[C@@H](O)[C@@H](OCc1ccccc1)C(=O)NCc1ccncc1`, for which the IC50 result in test [5] is reported as “Not Active”.

With `O=C(NCCO)[C@H](OCc1ccccc1)[C@H](O)[C@@H](O)[C@@H](OCc1ccccc1)C(=O)NCCO`, in test [5], the IC50 result was “Not Active”.

Take `CC(C)[C@H](NC(=O)[C@H](OCc1ccccc1)[C@H](O)[C@@H](O)[C@@H](OCc1ccccc1)C(=O)N[C@H](C(=O)OCc1ccccc1)C(C)C)C(=O)OCc1ccccc1`: in test [7], the half-inhibitory concentration (IC50) entry was “Not Active”.

For `CC(C)c1nc(CN(C)C(=O)N[C@H](C(=O)N[C@@H](Cc2ccccc2)C[C@H](O)[C@H](Cc2ccccc2)NC(=O)OCc2cncs2)C(C)C)cs1` [RITONAVIR], the EC50 with MT4 was found to be 0.05 µg/mL (≈ 0.0694 µM).

Turning to `CC[C@@H](C)C(NC(=O)[C@H](OCc1ccccc1)[C@H](O)[C@@H](O)[C@@H](OCc1ccccc1)C(=O)NC(C(=O)NC)[C@@H](C)CC)C(=O)NC` (stereo partly drawn), the EC50 with MT4 was 1 µg/mL (≈ 1.56 µM). In test [2], this compound came in with a Ki of 0.9 nM.

Turning to `Cc1ccc(NC(=O)[C@H](OCc2ccccc2)[C@H](O)[C@@H](O)[C@@H](OCc2ccccc2)C(=O)Nc2ccc(C)cc2O)c(O)c1`, the IC50 result in test [1] is listed as “Not Active”.

On to `O=C(NCc1cccnc1)[C@H](OCc1ccccc1)[C@H](O)[C@@H](O)[C@@H](OCc1ccccc1)C(=O)NCc1cccnc1`, for which the IC50 entry in test [5] is on record as “Not Active”.

In the case of `CNC(=O)C(NC(=O)[C@H](OCc1ccccc1)[C@H](O)[C@@H](O)[C@@H](OCc1ccccc1)C(=O)NC(C(=O)NC)c1cccc(F)c1)c1cccc(F)c1` (stereo partly drawn), in test [5], the IC50 entry is reported as “Not Active”. In test [2], the Ki was determined as 81 nM.

Values taken from ChEMBL document CHEMBL1131116, “Design and synthesis of new potent C2-symmetric HIV-1 protease inhibitors. Use of L-mannaric acid as a peptidomimetic scaffold” (J Med Chem, 1998).
